ChEMBL document CHEMBL6087468, “TKK130 is a 3-Hydroxy-Propanamidine (HPA) with Potent Antimalarial In Vivo Activity and a High Barrier to Resistance” (J Med Chem, 2025)
pIC50: −log10 of the molar value. Active and inactive are the calls of the source. The calls are words filed in the database; no cut-off is given here.

Columns and labels:
Plasmodium falciparum [1] = assay: Antimalarial activity against chloroquine, sulfadoxine, and pyrimethamine-resistant Plasmodium falciparum Dd2 infected in erythrocyte assessed as reduction in number of viable parasites at 10 times IC50 concentration treated for 72 hrs followed by allowed to recover in drug-free medium for 28 days by HRP2-ELISA analysis; assay type: functional, organism-based
Plasmodium berghei [2] = assay: In vivo antiplasmodial activity against Plasmodium berghei infected mouse model assessed as mean survival time at 10 mg/kg, po treated 4 times measured at 96 hrs post infection by fluorescence-activated cell sorting (FACS) analysis (reference value: 4 days); assay type: functional
Plasmodium falciparum [3] = assay: Induction of resistance development in Plasmodium falciparum Dd2 Pol delta at 2 x 10^7 initial inoculum per flask measured on day 16 by single-step selection assay; assay type: functional, organism-based
Plasmodium falciparum [4] = assay: Induction of resistance development in Plasmodium falciparum Dd2 Pol delta at 2 x 10^7 initial inoculum per flask by single-step selection assay; assay type: functional, organism-based
[5] = Cytotoxicity against human HeLa cells assessed as cell viability measured after 24 hrs by neutral red assay; assay type: toxicity, cell-based
[6] = Chemical stability of the compound in aqueous buffer at pH 7.4; assay type: physicochemical
Method in brief: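 Stability tested in aqueous phosphate buffer, pH 7.4, at room temperature over 24 h, n = 3.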

Plasmodium knowlesi = assay: Antiplasmodial activity against Plasmodium Knowlesi inhibition of parasite growth measured after 48 hrs incubation by Sybr-green assay; assay type: functional, organism-based
Plasmodium falciparum [7] = assay: Antimalarial activity against chloroquine-sensitive Plasmodium falciparum 3D7 infected in erythrocytes measured after 3 days by HRP2-ELISA analysis; assay type: functional, organism-based; conditions: 3D7, Erythrocyte, 72 h
Plasmodium falciparum [8] = assay: Antimalarial activity against Plasmodium falciparum Dd2 GNF156 harboring Pfcarl-mutant infected in human erythrocytes assessed as inhibition of parasite growth measured after 72 hrs incubation by [3H]hypoxanthine incorporation assay; assay type: functional, organism-based; conditions: Dd2 GNF156, Erythrocyte
Method in brief: (§1)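 Dd2 parent line, and mutants made from it by gene editing or drug selection. Growth inhibition measured by the 72 h [3H]hypoxanthine incorporation assay at Swiss TPH. Values are means of 2 independent biological replicates.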

Plasmodium falciparum [9] = assay: Antimalarial activity against multidrug-resistant Plasmodium falciparum TM90C2b harboring pfcrt, pfmdr1, pfdhfr, pfdhps and pfcytb-Q0 mutated loci assessed as inhibition of parasite growth incubated for 48 hrs by [3H]hypoxanthine incorporation assay; assay type: functional, organism-based
[10] = Microsomal binding in human liver microsomes assessed as unbound fraction […] by Equilibrium dialysis; assay type: ADME, Microsome
Method in brief: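 Equilibrium dialysis across 6 kDa regenerated cellulose membrane: donor 1 μM analyte in 0.5 mg/mL pooled HLMs in 0.1 M potassium phosphate buffer, acceptor 0.9% saline, 24 h at 37 °C. Donor diluted 1:20 in 4% BSA, acetonitrile precipitation, LC–MS/MS against matrix calibration curves; fraction bound from volume-corrected equation, unbound = 1 − bound; triplicate.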

Plasmodium falciparum [11] = assay: Antimalarial activity against Plasmodium falciparum NF54 infected in human erythrocytes assessed as inhibition of parasite growth measured after 48 hrs incubation by [3H]hypoxanthine incorporation assay; assay type: functional, organism-based; conditions: NF54, Erythrocyte
Plasmodium falciparum [12] = assay: Induction of resistance development in Plasmodium falciparum Dd2 Pol delta at 2 x 10^9 initial inoculum per flask at 9 nM measured 60 days of recovery time by single-step selection assay; assay type: functional, organism-based; conditions: time 60.0 day
[13] = Cytotoxicity against human HEK293 cells assessed as cell viability measured after 24 hrs by neutral red assay; assay type: toxicity, cell-based
Plasmodium falciparum [14] = assay: Ex vivo antimalarial activity against Plasmodium falciparum clinical isolates; assay type: functional, organism-based
Plasmodium falciparum [15] = assay: Antimalarial activity against chloroquine, sulfadoxine, and pyrimethamine-resistant Plasmodium falciparum Dd2 infected in erythrocytes measured after 3 days by HRP2-ELISA analysis; assay type: functional, organism-based; conditions: Dd2, Erythrocyte, 72 h
[16] = Plasma stability at 37 °C measured as remaining drug at 2 hrs sampled in triplicate (concentration 25 ng/mL 2 (TKK130)); assay type: ADME, cell-free; conditions: human, at 25 ng/mL, read-out: Stability
Method in brief: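 Fresh EDTA human plasma warmed to 37 °C, spiked to 25 ng/mL (0.5% methanol final), split into three fractions, shaken at 37 °C. Samples at 0, 2, 4, 6, 24, 48 h precipitated with ice-cold acetonitrile containing internal standard; LC–MS/MS. Recovery = analyte/IS area ratio relative to 0 h; triplicate.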

Plasmodium falciparum [17] = assay: Antimalarial activity against […] wild type Plasmodium falciparum NF54 assessed as inhibition of parasite growth incubated for 48 hrs by [3H]hypoxanthine incorporation assay; assay type: functional, organism-based
[18] = Tmax in mouse infected with Plasmodium berghei at 3 mg/kg, po; assay type: ADME, organism-based; conditions: in vivo
Method in brief: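 Infected mice (n = 2 per dose) given a single oral dose of 3, 10 or 30 mg/kg; blood sampled as dried blood spots at 1, 4 and 24 h post-dose, diluted before LC–MS analysis against whole-blood dried-spot calibration (1.56–800 ng/mL) with QCs; tmax from concentration–time profiles.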

Plasmodium falciparum [19] = assay: Antimalarial activity against Plasmodium falciparum Dd2 ELQ300 harboring PfcytB-mutant infected in human erythrocytes assessed as inhibition of parasite growth measured after 72 hrs incubation by [3H]hypoxanthine incorporation assay; assay type: functional, organism-based; conditions: Dd2 ELQ300, Erythrocyte; method in brief: as §1
[20] = Cmax in mouse infected with Plasmodium berghei at 10 mg/kg, po; assay type: ADME, organism-based; conditions: in vivo
Method in brief: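 Single oral dose to P. berghei-infected mice, 2 mice per dose group. Blood sampled at 1, 4 and 24 h post-dose as dried blood spots, plus a blank "0 h" reading. Spots diluted 1:5 (3, 10 mg/kg) or 1:10 (30 mg/kg), then quantified by LC–MS/MS against a whole-blood calibration of 1.56–800 ng/mL with QCs at three levels.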

[21] = Cytotoxicity against human HepG2 cells assessed as cell viability measured after 24 hrs by neutral red assay; assay type: toxicity, cell-based
Plasmodium falciparum [22] = assay: Antimalarial activity against Plasmodium falciparum Dd2 SJ557733 harboring Pfatp4-mutant infected in human erythrocytes assessed as inhibition of parasite growth measured after 72 hrs incubation by [3H]hypoxanthine incorporation assay; assay type: functional, organism-based; conditions: Dd2 SJ557733, Erythrocyte; method in brief: as §1
[23] = Plasma protein binding in plasma (unknown origin) at 25 ng/ml measured after 24 hrs by dilution method; assay type: ADME, cell-free
Method in brief: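 Equilibrium dialysis with donor plasma diluted 1:10 or 1:20 in 0.9% saline, spiked at 25 ng/mL, against 0.9% saline acceptor for 24 h at 37 °C. Concentrations by LC–MS/MS against diluted-plasma calibration curves; unbound fraction (acceptor/donor) back-calculated to undiluted plasma; triplicate; itraconazole reference.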

Plasmodium falciparum [24] = assay: Antimalarial activity against multidrug-resistant Plasmodium falciparum Dd2 harboring pfcrt, pfmdr1, pfdhfr, pfdhps mutated loci assessed as inhibition of parasite growth incubated for 48 hrs by [3H]hypoxanthine incorporation assay; assay type: functional, organism-based
Plasmodium berghei [25] = assay: In vivo antiplasmodial activity against Plasmodium berghei infected mouse model assessed as mean survival time at 3 mg/kg, po treated 4 times measured at 96 hrs post infection by fluorescence-activated cell sorting (FACS) analysis (reference value: 4 days); assay type: functional
Plasmodium berghei [26] = assay: In vivo antiplasmodial activity against Plasmodium berghei infected mouse model assessed as curation rate at 10 mg/kg, po treated 4 times measured at 96 hrs post infection by fluorescence-activated cell sorting (FACS) analysis; assay type: functional
Plasmodium berghei [27] = assay: In vivo antiplasmodial activity against Plasmodium berghei infected mouse model assessed as mean survival time at 50 mg/kg, po treated 4 times measured at 96 hrs post infection by fluorescence-activated cell sorting (FACS) analysis (reference value: 4 days); assay type: functional

What does the source list for `Cl.N=C(CC(O)c1cc2c(F)cc(F)cc2c2cc(C(F)(F)F)ccc12)Nc1ccc(F)cc1` (stereo not drawn)?
Activity (Plasmodium falciparum [1]): Active; MSD (Plasmodium berghei [2]): 28 days; Activity (Plasmodium falciparum [3]): inactive; Activity (Plasmodium falciparum [4]): Active; No Resistant Parasites Generated; IC50 at 24 h [5]: 89300 nM; Stability [6]: > 90%; pIC50 (Plasmodium knowlesi): 9.00; pIC50 (Plasmodium falciparum [7]): 8.70; pIC50 (Plasmodium falciparum [8]): 8.15; pIC50 (Plasmodium falciparum [9]): 6.90; Activity [10]: 2.6%; pIC50 (Plasmodium falciparum [11]): 7.96; Activity (Plasmodium falciparum [12]): Active; No Subsequent Parasite Growth Observed; IC50 at 24 h [13]: 47800 nM; pIC50 (Plasmodium falciparum [14]): 8.12; pIC50 (Plasmodium falciparum [15]): 8.52; remaining at 2 h, 25 ng/mL [16]: 90.2%; pIC50 (Plasmodium falciparum [17]): 7.96; Tmax [18]: 4 h; pIC50 (Plasmodium falciparum [19]): 7.85; Cmax [20]: 599 ng/mL; IC50 at 24 h [21]: 20000 nM; pIC50 (Plasmodium falciparum [22]): 7.96; fraction unbound at 24 h, 25 ng/ml [23]: 0.004; pIC50 (Plasmodium falciparum [24]): 6.76; MSD (Plasmodium berghei [25]): 20 days; Activity (Plasmodium berghei [26]): 33%; MSD (Plasmodium berghei [27]): 30 days
